Data on 26 molecules can be found in ChEMBL document CHEMBL1135395, “Design and synthesis of potent nonpeptidic farnesyltransferase inhibitors based on a terphenyl scaffold” (J Med Chem, 2002).

In assay [1] the target is Protein farnesyltransferase (Homo sapiens, UniProt P49354+P49356). Kind of assay: Inhibition of farnesyltransferase from human Burkitt lymphoma (Daudi) cells. A digest of the protocol:
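Partially purified enzyme from Daudi cells was incubated with [3H]FPP and recombinant H-Ras-CVLS at a range of inhibitor concentrations for 30 min at 37 °C. IC50 was determined.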

Assay [2] concerns the target Geranylgeranyl transferase type I (Homo sapiens, UniProt P49354+P53609). Kind of assay: Inhibition of partially purified Geranylgeranyl transferase type I (GGTase-I) from human Burkitt lymphoma (Daudi) cells. A digest of the protocol:
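Partially purified enzyme from Daudi cells was incubated with [3H]GGPP and recombinant H-Ras-CVLL at a range of inhibitor concentrations for 30 min at 37 °C. The reaction was stopped and filtered on glass fiber filters to separate free from Ras-bound label.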

Broadly, the IC50 is the midpoint of a concentration-inhibition curve. Read a high IC50 as a need for much substance. As for `O=C(O)c1cccc(-c2ccc(NCc3ccc(S)cc3)cc2-c2ccccc2)c1`, the half-inhibitory concentration (IC50) in assay [1] and in assay [2] was over 10 µM in each case.
On to `Cc1cccc(-c2ccc(NC[C@@H](N)CS)cc2)c1`, for which the half-maximal inhibitory concentration (IC50) in assay [1] is 0.77 µM; in assay [2], over 100 µM.
The like results for `COC(=O)c1cccc(-c2ccc(NCc3cncn3Cc3ccc(C#N)cc3)cc2-c2ccccc2)c1` were, in that order, 0.38 µM and 6.9 µM.
The matching figures for `COC(=O)c1cccc(-c2ccc(NCc3cccc(S)c3)cc2-c2ccccc2)c1`: over 10 µM and over 10 µM.
For the molecule `COC(=O)c1cccc(-c2ccc(NCc3ccccc3S)cc2-c2ccccc2)c1`, the half-maximal inhibitory concentration (IC50) in assay [1] and in assay [2] was over 10 µM in each case.
`COC(=O)c1cccc(-c2ccc(NCc3cncn3Cc3ccc([N+](=O)[O-])cc3)cc2-c2ccccc2)c1`: the IC50 in assay [1] is 0.31 µM; in assay [2], 5.9 µM.
The matching figures for `O=C(O)c1cccc(-c2ccc(NCc3cccc(S)c3)cc2-c2ccccc2)c1`: over 10 µM and over 10 µM.
In turn, `Nc1ccc(Cn2cncc2CNc2ccc(-c3cccc(C(=O)O)c3)c(-c3ccccc3)c2)cc1` gave an IC50 in assay [2] of 7 µM.
Regarding `COc1cc(NC[C@@H](N)CS)ccc1-c1cccc(C(=O)O)c1`, the concentration for half-maximal inhibition (IC50) in assay [1] was found to be 0.037 µM; in assay [2], 35 µM.
The like results for `COC(=O)c1cccc(-c2ccc(NCc3cncn3Cc3ccc(N)cc3)cc2-c2ccccc2)c1` were, in that order, 5.6 µM and over 10 µM.
The matching figures for `N[C@@H](CS)CNc1ccc(-c2cccc(C(=O)O)c2)cc1`: 0.15 µM and 90 µM.
The like results for `COC(=O)c1cccc(-c2ccc(NC[C@@H](N)CS)cc2)c1` were, in that order, 0.93 µM and 100 µM.
As for `COC(=O)c1cccc(-c2ccc(NCc3ccc(S)cc3)cc2-c2ccccc2)c1`, the half-maximal inhibitory concentration (IC50) in assay [1] and in assay [2] was over 10 µM throughout.
`CSCC[C@H](NC(=O)c1ccc(NC[C@@H](N)CS)cc1)C(=O)O`: in assay [1], it took 0.15 µM to reach half-maximal inhibition (IC50).
On to `O=C(CCS)Nc1ccc(-c2cccc(C(=O)O)c2)c(-c2ccccc2)c1`, for which the IC50 is 3.8 µM in assay [1] and over 10 µM in assay [2].
The matching figures for `O=C(O)c1cccc(-c2ccc(NC(=O)c3cccc(S)c3)cc2-c2ccccc2)c1`: over 10 µM and over 10 µM.
The like results for `N#Cc1ccc(Cn2cncc2CNc2ccc(-c3cccc(C(=O)O)c3)c(-c3ccccc3)c2)cc1` were, in that order, 0.43 µM and 4.4 µM.
For the molecule `O=C(O)c1cccc(-c2ccc(NCc3cncn3Cc3ccc([N+](=O)[O-])cc3)cc2-c2ccccc2)c1`, the IC50 in assay [1] is 0.45 µM; in assay [2], 3.9 µM.
The matching figures for `N[C@@H](CS)CNc1ccc(-c2cccc(C(=O)O)c2)c(-c2ccccc2)c1`: 0.02 µM and 0.64 µM.
Consider `COC(=O)c1cccc(-c2ccc(NC(=O)c3cccc(S)c3)cc2-c2ccccc2)c1`, for which the IC50 in assay [1] and in assay [2] was over 10 µM each time.
As to `N[C@@H](CS)CNc1ccc(-c2ccccc2)cc1`, the half-inhibitory concentration (IC50) was 1.2 µM in assay [1] and over 100 µM in assay [2].
The matching figures for `N[C@@H](CS)CNc1ccc(-c2cccc(C3N=NN=N3)c2)cc1`: 0.03 µM and 4.4 µM.
As to `COC(=O)c1cccc(-c2ccc(NC(=O)CCS)cc2-c2ccccc2)c1`, the IC50 in assay [1] and in assay [2] was over 10 µM each time.
With `O=C(O)c1cccc(-c2ccc(NCc3cnc[nH]3)cc2-c2ccccc2)c1`, the IC50 was 2.3 µM in assay [1] and 5 µM in assay [2].
`COC(=O)c1cccc(-c2ccc(NCc3c[nH]cn3)cc2-c2ccccc2)c1`: the concentration for half-maximal inhibition (IC50) in assay [1] and in assay [2] was over 10 µM each time.
Consider `CCCOc1cc(NC[C@@H](N)CS)ccc1-c1cccc(C(=O)O)c1`, for which the results for the IC50 in assay [1] and in assay [2] were 0.041 µM and 2.4 µM, respectively.
